Paper PMC4195389 (Journal of the American Chemical Society, 2014)

Legend:
[1] = tested on: HCT116N cells (MMR-proficient) and HCT116O cells (MMR-deficient); format: cell-based
[2] = tested on: HCT116N and HCT116O cells; experiment: MTT cytotoxicity assay; format: cell-based; details: 72 h
How it was run: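 HCT116N and HCT116O cells are seeded at 50,000 cells/well in 96-well format and exposed to test compound for 72 h. MTT labelling follows for 4 h at 37 °C under 5% CO2, and formazan is dissolved in acidified SDS. The read-out is A570 minus A690 background. Percent viability is formazan of treated over untreated cells. Differential cytotoxicity is the difference in percent viability between the two lines.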

[3] = Metalloinsertor pH titrations; format: physicochemical; details: chrysi immine proton; ambient temperature, 0.1 M NaCl; racemic mixtures
How it was run: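 Test compound at 25 μM in 0.1 M NaCl is titrated from about pH 4.5 to 10.5 and back with 6 mM NaOH or 10 mM HCl, with pH followed by electrode. A UV-vis spectrum is recorded after each addition. Absorbance at one strongly changing wavelength is plotted against pH, and pKa is taken from the inflection of the sigmoid. Values from three separate experiments are pooled and averaged.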

[4] = tested on: DNA hairpin 5′-[…]-3′ with CC mismatch; experiment: Covalent DNA binding assay; details: 30 min at 37 °C; neutral phosphate buffer or 5 mM glutathione
[5] = tested on: HCT116O cells (MMR-deficient); experiment: Cell death mode flow cytometry assay; format: cell-based; details: 72 h
How it was run: (§1)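 HCT116 cells, grown in RPMI 1640 with 10% FBS, glutamine, non-essential amino acids, pyruvate, penicillin/streptomycin and 400 μg/mL G418 at 37 °C under 5% CO2, are exposed to test compound (0–0.5 μM) for 72 h. They are then trypsinized, washed in cold PBS, pelleted and resuspended in PBS at 10^6 cells/mL. Staining is 30 min with propidium iodide (1 μg/mL final) plus YO-PRO-1 (50 nM final). Flow-cytometry events are gated as live, apoptotic, necrotic or dead.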

[6] = tested on: HCT116N cells (MMR-proficient); experiment: Cell death mode flow cytometry assay; format: cell-based; details: 72 h
How it was run: as §1

[7] = tested on: matched sites in the DNA duplex; experiment: Binding competition gels with [Rh; details: competition with 4 μM [Rh(bpy)2(phi)]3+; up to 1:15 DNA:complex; data not shown
[8] = tested on: 36-mer DNA duplex containing a CC mismatch; format: binding

Molecule	concentration required for optimal differential activity [1]	optimal concentration for differential cytotoxicity [2]	differential inhibition (difference in %BrdU incorporation between HCT116N and HCT116O cells) [1]	pKa [3]	other results
N.N.[Cl][Pt][Cl] [cisplatin, cis-diamminedichloroplatinum, reference compound]					concentration required for optimal biological activity [1]: 6 μM
[Rh(HDPA)2(chrysi)]^3+ [reference compound]	10 µM	25000 nM			
[Rh(chrysi)(phen)(DPE)]Cl2 [[Rh(chrysi)(phen)(DPE)]^2+]	3 µM	6000 nM	55 ± 2%	8.7 ± 0.2	
[Rh(chrysi)(phen)(PPE)]Cl2 [[Rh(chrysi)(phen)(PPE)]^2+]	1 µM	720 nM	53 ± 7%	8.9 ± 0.4	covalent DNA binding [4]: no covalent DNA binding
[Rh(chrysi)(phen)(PPO)]Cl2 [[Rh(chrysi)(phen)(PPO)]^2+]	0.3 µM	320 nM	62 ± 2%	8.3 ± 0.3	mode of cell death ([5]; 0.2 or 0.5 μM, HCT116O versus HCT116N): induces necrosis preferentially in the MMR-deficient HCT116O cell line; live cells ([5]; HCT116O, 0.2 μM): 28 ± 6%; necrotic cells ([5]; HCT116O, 0.2 μM): 13 ± 2%; cells in the apoptotic region ([5]; HCT116O, following metalloinsertor treatment): 17 ± 7%; live cells ([6]; 0.2 μM): 57 ± 7%; cells in the apoptotic region ([6]; following metalloinsertor treatment): 25 ± 7%
[Rh(chrysi)(phen)(PyOctanol)]Cl2 [[Rh(chrysi)(phen)(PyOctanol)]^2+]		480 nM			
Δ-[Rh(chrysi)(phen)(DPE)]^2+					binding at matched sites [7]: no binding at matched sites; lower binding affinity for mismatched DNA as compared to Δ-[Rh(bpy)2(chrysi)]3+ [8]: ~5 fold
Λ-[Rh(chrysi)(phen)(DPE)]^2+					binding at matched sites [7]: no binding at matched sites
